Only a sample is shown.
HKDC1 activator – increases human hexokinase HKDC1 activity; activity change, negative = activation, % at 20 µM; recombinant HKDC1, G6PDH/diaphorase resazurin fluorescence; active compounds read low; actives 0.056% (n = 340,000); AID 493187; Q2TB90;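 active = activation of 40% or more at 20 µM, a change of -40% or lower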
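Material: in-house human HKDC1 enzyme, G6PDH and diaphorase coupling enzymes | Quantity: HKDC1 at 5 µg/mL final | Medium: Tris buffer at pH 8.0 containing MgCl2 | Compound dosing: 20 µM single dose | Schedule: 90 min reaction at room temperature, dark | Measured by: Resorufin fluorescence, 525/613 nm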
Numbers without * were called inactive.

SMILES	HKDC1 activator
COc1ccc(/C=C2\C(=O)NC(=S)N(C)C2=O)cc1C	36.4
Cn1c(=O)c2c(nc(N/N=C/c3c(O)n(C4CCCCC4)c(=S)[nH]c3=O)n2C)n(C)c1=O	-46.3*
COc1cc(O)cc2c1cc([N+](=O)[O-])c1c(C(=O)O)cc3c(c12)OCO3	35.8
COc1ccc(OC)c(N2C(=O)/C(=C/c3ccco3)C(=O)NC2=S)c1	82.3
Cc1cccc(N2C(=O)NC(=O)/C(=C\c3cc(C)n(-c4sc5c(c4C#N)CCCC5)c3C)C2=O)c1C	72.4
